ChEMBL document CHEMBL4028856, “Discovery of Small Molecules Targeting the Synergy of Cardiac Transcription Factors GATA4 and NKX2-5” (J Med Chem, 2017)
Active and inactive are the calls of the source. No cut-off for these calls is given here.

Columns and labels:
GATA4/NKX2-5 = GATA4/NKX2-5 (Mus musculus, UniProt P42582+Q08369); experiment: Inhibition of mouse GATA4/NKX2-5 transcriptional synergy expressed in African green monkey COS-1 cells measured after 30 hrs by dual luciferase reporter gene assay; assay type: cell-based
How it was run: (§1)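 COS-1 cells co-transfected (Fugene 6, DNA:reagent 1:3) with p3xNKE-luc, Renilla pRL-TKd238 control, and pMT2-GATA4, pMT2-NKX2-5, both, or empty pMT2; DNA balanced with pMT2. Compounds added 6 h post-transfection in 0.1% DMSO, medium renewed at 24 h, lysis at 30 h. Dual-luciferase read-out, firefly/Renilla normalized to vehicle; duplicate wells.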

[1] = molecular target: Transcription factor GATA-4 (Mus musculus) (UniProt Q08369); experiment: Inhibition of binding of mouse GATA4 to [32P]-double stranded oligonucleotide expressed in African green monkey COS-1 cells at 50 uM preincubated for 10 mins followed by [32P]-double stranded oligonucleotide addition measured after 20 mins by EMSA method; assay type: cell-based
How it was run: (§2)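 Nuclear extracts from COS-1 cells transfected with pMT2-GATA4 or pMT2-NKX2-5 (harvested 48 h) preincubated 10 min with 50 μM compound, then 20 min with 32P-labeled GATA4- or NKX2-5-site probe; native 5% PAGE, phosphorimager quantitation; antibody supershift controls; mean ± SD, n = 3–5.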

[2] = molecular target: Homeobox protein Nkx-2.5 (Mus musculus) (UniProt P42582); experiment: Inhibition of binding of mouse NKX2-5 to [32P]-double stranded oligonucleotide expressed in African green monkey COS-1 cells at 50 uM preincubated for 10 mins followed by [32P]-double stranded oligonucleotide addition measured after 20 mins by EMSA method; assay type: cell-based; how it was run: as §2
[3] = molecular target: T1, GATA4/NKX2-5 (Mus musculus) (UniProt Q08369+P42582); details: 10 uM
[4] = molecular target: Transcription factor GATA-4 (Rattus norvegicus) (UniProt P46152); experiment: Inhibition of binding of GATA4 to [32P]-double stranded oligonucleotide in neonatal rat ventricular cardiomyocytes at 50 uM measured after 24 hrs by EMSA method
How it was run: (§3)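 Neonatal rat cardiomyocytes treated 24 h with 50 μM; nuclear extracts incubated 20 min with [α-32P]dCTP Klenow-labeled GATA4- or NKX2-5-site oligonucleotide in HEPES/NaCl/KCl/MgCl2 buffer with poly(dI-dC); 5% native PAGE, phosphorimager; supershift with anti-GATA4/NKX2-5; relative to vehicle, mean ± SD, n = 3–5.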

[5] = molecular target: Homeobox protein Nkx-2.5 (Rattus norvegicus) (UniProt O35767); experiment: Inhibition of binding of NKX2-5 to [32P]-double stranded oligonucleotide in neonatal rat ventricular cardiomyocytes at 50 uM measured after 24 hrs by EMSA method; how it was run: as §3
[6] = Induction of necrosis in endothelin-1 induced neonatal rat ventricular cardiomyocytes assessed as release of adenylate kinase at 50 uM measured after 24 hrs by bioluminescence assay; assay type: cell-based; details: cardiac muscle cell
How it was run: (§4)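 Neonatal rat cardiomyocytes treated 24 h at 50 μM; adenylate kinase released into medium measured by ToxiLight bioluminescence on a luminometer; relative to vehicle, mean ± SD, n = 3.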

[7] = Induction of apoptosis in endothelin-1 induced neonatal rat ventricular cardiomyocytes at 50 uM measured after 24 hrs by TUNEL assay; assay type: cell-based; details: cardiac muscle cell
How it was run: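 Neonatal rat cardiomyocytes on 8-well chamber slides treated 24 h at 50 μM; apoptotic cells detected by TUNEL with peroxidase in situ kit.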

[8] = molecular target: Fibroblast growth factor receptor 3 (Homo sapiens) (UniProt P22607); experiment: Inhibiton of human FGFR3 at 30 uM
How it was run: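 48-kinase profiling panel; compounds tested at 30 μM in duplicate.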

[9] = Induction of aggregation of compounds at 100 uM by nephalometric method
[10] = molecular target: T1, GATA4/NKX2-5 (Mus musculus); experiment: Inhibition of mouse GATA4/NKX2-5 transcriptional synergy expressed in African green monkey COS-1 cells at 50 uM measured after 30 hrs by dual luciferase reporter gene assay; assay type: cell-based; how it was run: as §1
[11] = Induction of aggregation of compound at 3 to 30 uM by nephalometric method
[12] = molecular target: Transcription factor GATA-4 (Mus musculus) (UniProt Q08369); experiment: Inhibition of mouse GATA4-driven transactivation of luciferase reporter construct containing BNP minimal promoter with tandem GATA-site on -90 bp expressed in African green monkey COS-1 cells after 30 hrs by luminometer; assay type: cell-based
How it was run: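 COS-1 cells co-transfected with firefly luciferase driven by BNP minimal or −90 bp BNP promoter, Renilla pRL-TKd238, and pMT2-GATA4 or empty pMT2. Compounds added 6 h post-transfection in 0.1% DMSO, refreshed with medium at 24 h; lysis at 30 h; dual-luciferase, firefly/Renilla normalized to vehicle; triplicate wells.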

[13] = molecular target: T2, GATA4/NKX2-5 (Rattus norvegicus) (UniProt P46152+O35767); experiment: Activation of GATA4/NKX2-5 interaction in neonatal rat ventricular cardiomyocytes assessed as increase in basal mRNA level of ANP at 100 uM after 24 hrs by real-time PCR analysis relative to control
How it was run: (§5)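 Neonatal rat ventricular myocytes (2–4-day-old Sprague-Dawley or Wistar), preplated, seeded on 6-well plates, moved to complete serum-free medium next day and cultured 24 h. Compounds (10–100 μM) added 1 h before 100 nM endothelin-1 or none; ANP and BNP mRNA quantified by RT-PCR at 24 h, normalized to 18S RNA, relative to vehicle; mean ± SD, n = 3–6.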

[14] = molecular target: T2, GATA4/NKX2-5 (Rattus norvegicus); experiment: Activation of GATA4/NKX2-5 interaction in neonatal rat ventricular cardiomyocytes assessed as increase in basal mRNA level of BNP at 100 uM after 24 hrs by real-time PCR analysis relative to control; how it was run: as §5
[15] = Induction of necrosis in neonatal rat ventricular cardiomyocytes assessed as release of adenylate kinase at 50 uM measured after 24 hrs by bioluminescence assay; assay type: cell-based; details: cardiac muscle cell; how it was run: as §4
[16] = Drug level in mouse embryonic stem cells treated with N-[4-(Diethylamino)phenyl]-5-methyl-3-phenylisoxazole-4-carboxamide at 3 to 5 uM measured after 10 days by HPLC/MS method; assay type: ADME, cell-based; details: embryonic stem cell, 240 h
How it was run: (§6)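 Mouse embryonic stem cells exposed 5 and 10 days to 3 or 5 μM, with DMSO and EB differentiation medium blanks. Medium extracted with chloroform; cells pelleted, saline-washed twice, sonicated in chloroform. UPLC-ESI(+)-QTOF/MS, BEH C18, 0.1% formic acid water/acetonitrile gradient 7–80% B over 5 min, 0.6 mL/min, 40 °C.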

[17] = Drug level in embryoid body differentiation medium treated with N-[4-(Diethylamino)phenyl]-5-methyl-3-phenylisoxazole-4-carboxamide at 3 to 5 uM measured after 10 days by HPLC/MS method; how it was run: as §6

GATA4/NKX2-5, sequence (Q08369 whole entry): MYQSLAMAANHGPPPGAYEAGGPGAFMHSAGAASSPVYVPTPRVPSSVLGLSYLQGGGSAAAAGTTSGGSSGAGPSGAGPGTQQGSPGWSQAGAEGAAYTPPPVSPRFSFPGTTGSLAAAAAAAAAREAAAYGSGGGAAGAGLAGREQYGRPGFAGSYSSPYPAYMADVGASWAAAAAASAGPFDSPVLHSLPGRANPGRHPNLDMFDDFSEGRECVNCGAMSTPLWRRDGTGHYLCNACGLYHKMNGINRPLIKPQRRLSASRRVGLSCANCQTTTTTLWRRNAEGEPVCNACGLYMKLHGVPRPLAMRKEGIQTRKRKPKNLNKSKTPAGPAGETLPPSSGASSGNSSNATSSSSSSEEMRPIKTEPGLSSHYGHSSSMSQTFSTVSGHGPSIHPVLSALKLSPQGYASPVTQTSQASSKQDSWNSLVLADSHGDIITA
GATA4/NKX2-5, sequence (P42582 whole entry): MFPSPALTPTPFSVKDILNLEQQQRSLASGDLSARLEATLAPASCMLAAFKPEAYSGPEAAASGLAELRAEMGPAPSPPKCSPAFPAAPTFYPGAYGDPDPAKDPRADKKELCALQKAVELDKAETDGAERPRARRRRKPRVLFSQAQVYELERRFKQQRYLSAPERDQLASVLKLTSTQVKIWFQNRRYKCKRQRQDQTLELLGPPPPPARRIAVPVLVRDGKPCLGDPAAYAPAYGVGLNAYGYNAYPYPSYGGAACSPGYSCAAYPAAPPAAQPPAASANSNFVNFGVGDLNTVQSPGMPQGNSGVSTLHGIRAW
Transcription factor GATA-4 (Mus musculus), sequence (Q08369 whole entry): as the sequence (Q08369 whole entry) above
Homeobox protein Nkx-2.5 (Mus musculus), sequence (P42582 whole entry): as the sequence (P42582 whole entry) above
Homeobox protein Nkx-2.5 (Rattus norvegicus), sequence (O35767 whole entry): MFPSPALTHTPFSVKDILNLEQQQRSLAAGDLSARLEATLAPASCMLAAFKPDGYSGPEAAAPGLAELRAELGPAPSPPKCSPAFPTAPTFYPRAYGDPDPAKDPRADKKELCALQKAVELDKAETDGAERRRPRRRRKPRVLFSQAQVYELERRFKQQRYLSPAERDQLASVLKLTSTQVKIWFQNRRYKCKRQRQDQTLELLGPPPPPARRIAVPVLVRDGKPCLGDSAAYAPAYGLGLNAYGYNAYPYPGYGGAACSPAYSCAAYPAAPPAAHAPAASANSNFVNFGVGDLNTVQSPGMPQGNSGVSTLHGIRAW
Fibroblast growth factor receptor 3 (Homo sapiens), sequence (P22607 23-806 limits assumed): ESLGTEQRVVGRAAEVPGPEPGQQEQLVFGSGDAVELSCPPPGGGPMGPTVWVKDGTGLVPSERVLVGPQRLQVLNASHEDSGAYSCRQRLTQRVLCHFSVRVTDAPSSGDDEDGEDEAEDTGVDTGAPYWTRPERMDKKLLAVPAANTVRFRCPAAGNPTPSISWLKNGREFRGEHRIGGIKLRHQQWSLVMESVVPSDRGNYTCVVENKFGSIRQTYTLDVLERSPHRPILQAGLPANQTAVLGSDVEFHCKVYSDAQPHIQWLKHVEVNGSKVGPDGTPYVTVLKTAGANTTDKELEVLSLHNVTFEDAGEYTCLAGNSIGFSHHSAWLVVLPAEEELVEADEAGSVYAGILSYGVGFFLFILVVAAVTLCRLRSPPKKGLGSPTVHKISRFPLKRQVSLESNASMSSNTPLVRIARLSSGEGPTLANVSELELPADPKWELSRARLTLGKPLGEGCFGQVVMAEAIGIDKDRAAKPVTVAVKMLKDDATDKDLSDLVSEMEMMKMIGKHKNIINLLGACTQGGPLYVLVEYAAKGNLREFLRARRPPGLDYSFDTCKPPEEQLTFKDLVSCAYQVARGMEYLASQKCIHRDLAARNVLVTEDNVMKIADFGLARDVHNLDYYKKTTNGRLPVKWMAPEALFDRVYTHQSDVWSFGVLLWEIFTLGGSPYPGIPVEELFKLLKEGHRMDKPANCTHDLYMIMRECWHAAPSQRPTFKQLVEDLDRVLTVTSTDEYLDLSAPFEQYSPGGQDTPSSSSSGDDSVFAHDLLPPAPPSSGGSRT
Transcription factor GATA-4 (Rattus norvegicus), sequence (P46152 whole entry): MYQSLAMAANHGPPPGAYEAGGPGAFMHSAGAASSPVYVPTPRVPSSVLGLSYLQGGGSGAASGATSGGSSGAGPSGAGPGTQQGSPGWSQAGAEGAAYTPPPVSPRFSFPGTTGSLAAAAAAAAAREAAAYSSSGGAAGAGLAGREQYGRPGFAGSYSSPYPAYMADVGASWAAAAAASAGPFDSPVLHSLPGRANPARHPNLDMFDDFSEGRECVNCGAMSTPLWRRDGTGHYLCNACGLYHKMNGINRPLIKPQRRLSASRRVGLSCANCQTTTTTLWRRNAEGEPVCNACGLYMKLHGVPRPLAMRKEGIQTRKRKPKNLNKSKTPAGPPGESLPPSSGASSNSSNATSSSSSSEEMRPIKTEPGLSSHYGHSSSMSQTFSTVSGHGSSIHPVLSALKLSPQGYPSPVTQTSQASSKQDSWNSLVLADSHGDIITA

In the case of CC(C)COC(=O)c1ccc(NC(=O)c2ccncc2)cc1, the IC50 (GATA4/NKX2-5) is reported as 5 µM, the inhibition [1] is reported as “Active” and the inhibition [2] is reported as “inactive”. For the same compound, the inhibition [3] was “Active”.
For CCCOc1ccc(/C=N/n2c(S)nnc2-c2ccncc2)cc1, the IC50 (GATA4/NKX2-5) was 10 µM, the inhibition [1] was “inactive” and the inhibition [2] was “Active”. For the same compound, the inhibition [4] was 37%, the inhibition [5] was 29% and the Activity [6] was “Non-Toxic”. The Activity [7] was “Non-Toxic”, the inhibition [8] was 55% and the Activity [9] was “Active”. The inhibition [10] was “Active”, the Activity [11] was “inactive” and the inhibition [12] was “Active”. The fold change (FC) [13] was 8.6, the fold change (FC) [14] was 4.9 and the Activity [15] was “Non-Toxic”.
With CCNc1ccc(NC(=O)c2c(-c3ccccc3)noc2C)cc1 the IC50 (GATA4/NKX2-5) was over 50 µM, the Drug metabolism [16] was “Metabolite_Detected” and the Drug metabolism [17] was “Metabolite detected”.
